Measurements of several laboratories.
Protocols differ between the studies behind these lines.
Target: Casein kinase I isoform gamma-3 (CSNK1G3, Homo sapiens, UniProt Q9Y6M4)

Structure (SMILES)	assay	conditions	endpoint	value
O=c1[nH]c2ccccc2n1C1CCN(Cc2ccc(-c3[nH]c4cc5ncnc5cc4nc3-c3ccccc3)cc2)CC1	cell-free assay	0.5 µM	remaining signal	96.5%
Cn1cc(-c2cccc(N3CCc4c(sc5c4CC(C)(C)C5)C3=O)c2CO)cc(Nc2ccncn2)c1=O	enzyme activity, inhibitor	1 µM	inhibition	-1%
CC(C)(C)c1cc(C=C(C#N)C#N)cc(Br)c1O	enzyme activity, inhibitor	0.5 µM	remaining activity	85.8%
COc1cc(Nc2ncc(F)c(Nc3ccc4c(n3)NC(=O)C(C)(C)O4)n2)cc(OC)c1OC	binding, competition with immobilised ligand	10 µM	inhibition	0%
Cn1cc(-c2cc(F)cc(N3CCn4c(cc5c4CCCC5)C3=O)c2CO)cc(Nc2ccc(N3CCN(C4COC4)CC3)cn2)c1=O	enzyme activity, inhibitor	0.1 µM	inhibition	7%
Cn1cncc1[C@@](O)(COc1ccc(C#N)cc1-c1ccc(OC(F)(F)F)cc1)c1ccc(C#N)cc1	cell-free assay, competition with immobilised ligand	1 µM	remaining binding	100%
Cc1nn(C)cc1-c1nc2c(N3CCN(Cc4ccc(Cl)cc4)CC3)c(Cl)cnc2[nH]1	binding, competition with immobilised ligand	1 µM	remaining binding	100%
COc1ncccc1-c1cnn2ccc(N3CCN(C(=O)OC(C)C)CC3)nc12	binding, competition with immobilised ligand	1 µM	remaining binding	92%
N#CC1(c2ccccn2)CCN(Cc2cc(C(=O)O)c(=O)n3ccccc23)CC1	cell-free assay, competition with immobilised ligand	1 µM	remaining binding	93%
